Assay results: ChEMBL document CHEMBL3600335 (Bioorg Med Chem Lett, 2015)
In brackets after ≈: the same amount, converted by molar mass. Activity calls are given as the source filed them. The calls are words filed in the database; no cut-off is given here.

Legend:
Human alphaherpesvirus 1 [1] = test: Antiviral activity against HSV-1 KOS infected in African green monkey RC-37 cells assessed as inhibition of viral replication incubated with virus for 1 hr followed by viral adsorbtion to cells for 1 hr measured after 3 days by plaque reduction assay; type: functional, organism-based; conditions: Human alphaherpesvirus 1, KOS
[2] = Selectivity index, ratio of CC50 for African green monkey RC-37 cells to IC50 for HSV-1 KOS; type: functional
Human alphaherpesvirus 1 [3] = test: Antiviral activity against HSV-1 F infected in African green monkey Vero cells after 2 days by plaque reduction assay; type: functional, organism-based; conditions: Human alphaherpesvirus 1, strain F, 48 h
Human alphaherpesvirus 2 [4] = test: Antiviral activity against HSV-2 G infected in African green monkey Vero cells after 2 days by plaque reduction assay; type: functional, organism-based; conditions: Human alphaherpesvirus 2, strain G, 48 h
[5] = Selectivity index, ratio of CC50 for African green monkey Vero cells to IC50 for HSV-1 F; type: functional
[6] = Selectivity index, ratio of CC50 for African green monkey Vero cells to IC50 for HSV-2 G; type: functional
[7] = Cytotoxicity against African green monkey RC-37 cells assessed as cell viability after 3 days by neutral red uptake assay; type: cell-based; conditions: chlorocebus aethiops
[8] = Cytotoxicity against African green monkey Vero cells after 2 days by neutral red uptake assay; type: cell-based; conditions: chlorocebus sabaeus
Albumin [9] = target: T1, Albumin (Homo sapiens, UniProt P02768); test: Binding affinity to human serum albumin with excitation at 285 nm after 30 mins by fluorescence spectrophotometric analysis; type: ADME
[10] = Selectivity index, ratio of CC50 for African green monkey Vero cells to IC50 for HSV-2 186; type: functional
Human alphaherpesvirus 2 [11] = test: Antiviral activity against HSV-2 186 infected in African green monkey Vero cells assessed as inhibition of viral yield after 48 hrs by crystal violet staining; type: functional, cell-based, strain 186
Summary of the method: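 Viral replication yield reduction assay against HSV-2 strain 186 over a range of drug concentrations. Viral titer was averaged from quadruplicate samples at each concentration, and IC50 was calculated from the titers. Compounds were tested in two separate experiments.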

Albumin [12] = target: T1, Albumin; test: Binding affinity to human serum albumin with excitation at 295 nm after 30 mins by fluorescence spectrophotometric analysis; type: ADME
[13] = Cytotoxicity against African green monkey Vero cells assessed as cell viability after 48 hrs by Alamar Blue assay; type: cell-based; conditions: chlorocebus sabaeus
Albumin [14] = target: T1, Albumin; test: Binding affinity to human serum albumin with excitation at 285 nm by fluorescence emission spectroscopic analysis; type: ADME
Summary of the method: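 Human serum albumin was titrated by fluorescence with the compound, using excitation at 285 nm. Kd was calculated from the titration spectra.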

Albumin [15] = target: T1, Albumin; test: Binding affinity to human serum albumin with excitation at 285 nm assessed as association constant by fluorescence emission spectroscopic analysis; type: ADME; conditions: isolated protein, 0.285 µM
[16] = Solubility of the compound in water at room temperature; type: physicochemical
[17] = Cytotoxicity against African green monkey Vero cells assessed as cell viability after 3 days by MTT assay; type: cell-based; conditions: chlorocebus sabaeus
Human alphaherpesvirus 1 [18] = test: Antiviral activity against HSV-1 15578 infected in African green monkey Vero cells assessed as reduction of virus-induced cytopathic effect after 4 to 6 days by light microscopic analysis; type: functional, organism-based; conditions: Human alphaherpesvirus 1, 15578, Vero
[19] = Selectivity index, ratio of CC50 for African green monkey Vero cells to IC50 for HSV-1 15578; type: functional
Human alphaherpesvirus 1 [20] = test: Antiviral activity against HSV-1 15577 infected in African green monkey Vero cells assessed as reduction of virus-induced cytopathic effect after 4 to 6 days by light microscopic analysis; type: functional, organism-based; conditions: Human alphaherpesvirus 1, 15577, Vero
[21] = Selectivity index, ratio of CC50 for African green monkey Vero cells to IC50 for HSV-1 7401H; type: functional
Human alphaherpesvirus 1 [22] = test: Antiviral activity against HSV-1 7401H infected in African green monkey Vero cells after 2 to 3 days by plaque reduction assay; conditions: Human alphaherpesvirus 1, 7401H
[23] = Cytotoxicity against African green monkey Vero cells assessed as cell viability after 2 days by trypan blue exclusion assay; type: cell-based; conditions: chlorocebus sabaeus
[24] = target: Human immunodeficiency virus type 1 reverse transcriptase (Human immunodeficiency virus 1) (UniProt Q72547); test: Inhibition of HIV-1 reverse transcriptase at 37.5 to 150 ug/ml by Roche colorimetric assay
[25] = target: Human immunodeficiency virus type 1 reverse transcriptase (Human immunodeficiency virus 1) (UniProt Q72547); test: Inhibition of HIV-1 reverse transcriptase in human Jurkat cells assessed as ratio MTT activity to reverse transcriptase activity with compound/reverse transcriptase activity with DMSO at 5 ug/ml after 72 hrs; type: cell-based
Summary of the method: (§1)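 Jurkat cells infected with HIV-1 in the presence of compound, with DMSO as solvent control. Viability was read by MTT assay and HIV replication by reverse transcriptase activity assay. The value is the ratio MTT activity/(RT activity with compound/RT activity in DMSO).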

[26] = target: Human immunodeficiency virus type 1 reverse transcriptase (Human immunodeficiency virus 1) (UniProt Q72547); test: Inhibition of HIV-1 reverse transcriptase in human Jurkat cells assessed as ratio MTT activity to reverse transcriptase activity with compound/reverse transcriptase activity with DMSO at 1 ug/ml after 72 hrs; type: cell-based; summary of the method: as §1
[27] = Human alphaherpesvirus 2, strain 186, Vero, 48 h

T1 sequence (P02768 whole entry): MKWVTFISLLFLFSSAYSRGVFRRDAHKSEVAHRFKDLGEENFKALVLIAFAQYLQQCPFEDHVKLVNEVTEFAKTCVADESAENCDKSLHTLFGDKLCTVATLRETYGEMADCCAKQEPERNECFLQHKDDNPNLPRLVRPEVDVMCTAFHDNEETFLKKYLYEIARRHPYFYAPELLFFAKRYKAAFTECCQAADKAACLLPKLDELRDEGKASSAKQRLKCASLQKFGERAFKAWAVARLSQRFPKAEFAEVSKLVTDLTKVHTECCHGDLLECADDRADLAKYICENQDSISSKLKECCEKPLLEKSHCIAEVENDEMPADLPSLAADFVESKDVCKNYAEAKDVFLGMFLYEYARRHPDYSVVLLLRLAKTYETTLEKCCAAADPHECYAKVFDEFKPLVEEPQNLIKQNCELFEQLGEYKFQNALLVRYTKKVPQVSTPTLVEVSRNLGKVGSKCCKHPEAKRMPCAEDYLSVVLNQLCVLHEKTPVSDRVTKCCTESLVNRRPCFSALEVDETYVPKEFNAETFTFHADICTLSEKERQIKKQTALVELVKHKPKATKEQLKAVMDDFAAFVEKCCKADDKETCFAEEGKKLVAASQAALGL

Question: For `C=C(C)[C@@H]1CC[C@]2(CO)CC[C@]3(C)[C@H](CC[C@@H]4[C@@]5(C)CC[C@H](O)C(C)(C)[C@@H]5CC[C@]43C)[C@@H]12` [BETULIN], which IC50 (Human alphaherpesvirus 1 [1]) is on record?
Answer: 0.7 µM

Question: What about the “Ratio CC50/IC50” value [2] of the same compound?
Answer: 71

Question: What about the IC50 (Human alphaherpesvirus 1 [3]) of the same compound?
Answer: 0.9 µM

Question: And the IC50 (Human alphaherpesvirus 2 [4])?
Answer: 9.4 µM

Question: And the “Ratio CC50/IC50” value [5]?
Answer: 183

Question: And the “Ratio CC50/IC50” value [6]?
Answer: 17.6

Question: What about the CC50 at 72 h [7] of the same compound?
Answer: 49.7 µM

Question: And the CC50 at 48 h [8]?
Answer: 165 µM

Question: With `C=C(C)[C@@H]1CC[C@]2(C(=O)[O-])CC[C@]3(C)[C@H](CC[C@@H]4[C@@]5(C)CC[C@H](O)C(C)(C)[C@@H]5CC[C@]43C)[C@@H]12.CCCCCCCCCCCC[N+](C)(C)Cc1ccccc1` as the compound, how does the Kd (Albumin [9]) read?
Answer: 1.6 µM

Question: What about the “Ratio CC50/IC50” value [10] of the same compound?
Answer: 1.7

Question: And the IC50 (Human alphaherpesvirus 2 [11]; [27])?
Answer: 7.2 µM

Question: And the Kd (Albumin [12])?
Answer: 1.9 µM

Question: What about the CC50 at 48 h [13] of the same compound?
Answer: 12 µM

Question: For `C=C(C)[C@@H]1CC[C@]2(C(=O)O)CC[C@]3(C)[C@H](CC[C@@H]4[C@@]5(C)CC[C@H](O)C(C)(C)[C@@H]5CC[C@]43C)[C@@H]12` [BETULINIC ACID], which IC50 (Human alphaherpesvirus 1 [1]) is on record?
Answer: 0.7 µM

Question: And the “Ratio CC50/IC50” value [2]?
Answer: 15.6

Question: And the Kd (Albumin [14])?
Answer: 0.593 µM

Question: And the Kd (Albumin [9])?
Answer: 4.5 µM

Question: And the “Ratio CC50/IC50” value [10]?
Answer: >62.5

Question: And the Ka (Albumin [15])?
Answer: 1.685 ×10⁶ /M

Question: What about the solubility [16] of the same compound?
Answer: 0.02 µg/mL (≈ 0.0438 µM)

Question: What about the CC50 at 72 h [7] of the same compound?
Answer: 10.9 µM

Question: And the IC50 (Human alphaherpesvirus 2 [11]; [27])?
Answer: 1.6 µM

Question: What about the Kd (Albumin [12]) of the same compound?
Answer: 1.3 µM

Question: What does the source list for `C=C(C)[C@@H]1CC[C@]2(C(=O)N[C@H](C)C(=O)[O-])CC[C@]3(C)[C@H](CC[C@@H]4[C@@]5(C)CC[C@H](O)C(C)(C)[C@@H]5CC[C@]43C)[C@@H]12.C[N+](C)(C)CCO`?
Answer: Kd (Albumin [9]): 47 µM; Ratio CC50/IC50 [10]: >166.7; IC50 (Human alphaherpesvirus 2 [11]; [27]): 0.6 µM; Kd (Albumin [12]): 37 µM; CC50 at 48 h [13]: > 100 µM

Question: Which Kd (Albumin [9]) does the source give for `C=C(C)[C@@H]1CC[C@]2(C(=O)[O-])CC[C@]3(C)[C@H](CC[C@@H]4[C@@]5(C)CC[C@H](O)C(C)(C)[C@@H]5CC[C@]43C)[C@@H]12.C[N+](C)(C)CCO` here?
Answer: 3.9 µM

Question: And the “Ratio CC50/IC50” value [10]?
Answer: >111.1

Question: What about the IC50 (Human alphaherpesvirus 2 [11]; vero) of the same compound?
Answer: 0.9 µM

Question: And the Kd (Albumin [12])?
Answer: 4 µM

Question: And the CC50 at 48 h [13]?
Answer: > 100 µM

Question: Which CC50 at 72 h [17] does the source give for `C=C(C)[C@@H]1CC[C@]2(C(=O)O)CC[C@]3(C)[C@H](CC[C@@H]4[C@@]5(C)CC[C@@H](OS(=O)(=O)O)C(C)(C)[C@@H]5CC[C@]43C)[C@@H]12` here?
Answer: 228 µM

Question: What about the IC50 (Human alphaherpesvirus 1 [18]) of the same compound?
Answer: 45.7 µM

Question: What about the “Ratio CC50/IC50” value [19] of the same compound?
Answer: 5

Question: For `C=C(C)[C@@H]1CC[C@]2(C(=O)O)CC[C@]3(C)[C@H](CC[C@@H]4[C@@]5(C)CC[C@@H](O)[C@@](C)(C(=O)O)[C@@H]5CC[C@]43C)[C@@H]12`, which IC50 (Human alphaherpesvirus 1 [20]) is on record?
Answer: 64.4 µM

Question: Which results are given for `C=C(C)[C@@H]1CC[C@]2(C(=O)N[C@H](C)C(=O)[O-])CC[C@]3(C)[C@H](CC[C@@H]4[C@@]5(C)CC[C@H](O)C(C)(C)[C@@H]5CC[C@]43C)[C@@H]12.CCCCCCCCCCCC[N+](C)(C)Cc1ccccc1`?
Answer: Kd (Albumin [9]): 19 µM; Ratio CC50/IC50 [10]: 11.6; IC50 (Human alphaherpesvirus 2 [11]; [27]): 0.9 µM; Kd (Albumin [12]): 19 µM; CC50 at 48 h [13]: 10.5 µM

Question: With `C=C(C)[C@@H]1CC[C@]2(C(=O)O)CC[C@]3(C)[C@H](CC[C@@H]4[C@@]5(C)CCC(=O)C(C)(C)[C@@H]5CC[C@]43C)[C@@H]12` [BETUNOLIC ACID] as the compound, how does the “Ratio CC50/IC50” value [21] read?
Answer: 6.2

Question: And the IC50 (Human alphaherpesvirus 1 [22])?
Answer: 5.7 µM

Question: And the CC50 at 48 h [23]?
Answer: 35.6 µM

Question: Which inhibition [24] does the source give for `C=C(C)[C@@H]1CC[C@]2(C(=O)O)CC[C@]3(C)[C@H](CC[C@@H]4[C@@]5(C)CC[C@H](O)C(C)(C)[C@@H]5CC[C@]43C)[C@@H]12` here?
Answer: inactive

Question: What about the Ratio [25] of the same compound?
Answer: 0.649

Question: What about the Ratio [26] of the same compound?
Answer: 0.158
